Assay results taken from the array DNA melting data of Ke et al. (doi:10.1101/2024.01.08.574731).

Legend:
[1] = melting temperature; fluorescence melt of hairpins on a sequencing array, two-state fit, raised by 9.35 °C to match UV melts; conditions: sodium 0.088 M
Procedure, shortened: (§1)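 Library hairpins on a sequenced MiSeq flow cell carried annealed Cy3 and quencher oligos, and their Cy3 fluorescence was imaged in 50 mM Na-HEPES pH 8.0 with 25 mM NaCl, in 2.5 °C steps up to 60 °C. Signals were normalised to Cy3 before quenching and to control constructs. Melting temperature and folding enthalpy were obtained from bootstrapped two-state fits, combined by inverse-variance weighting across four replicates, and the fitted temperatures were then raised by 9.35 °C to match UV melts.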

[2] = folding enthalpy; higher = less favourable; fluorescence melt of hairpins on a sequencing array, two-state fit; conditions: sodium 0.088 M
Procedure, shortened: as §1

Sequence | Tm [1] [°C] | folding enthalpy [2] [kcal/mol]
GCCTGTGGAAACACAGAC (.(((((....))))).) | 42.6 | -15.8
GCCTTACGAAAGTATGGC (((.(((....))).))) | 55.6 | -41
GCCTTAGAAATAAGGC ((((((....)))))) | 52.9 | -30.2
GCCTTCCGAAAGGATGGC (((.(((....))).))) | 62 | -42.1
GCCTTCGAAAGAATGGGC ((((((....)))..))) | 42.5 | -28.1
GCCTTCGAAAGAATTGGC ((((((....)))..))) | 37 | -22.9
GCCTTCGCGAAAGCGGGC (((..(((....)))))) | 55.1 | -12.2
GCCTTCGGAAACGAAGAC (.(((((....))))).) | 43.3 | -18.4
GCCTTGCGAAAGCACCGC ((..(((....)))..)) | 42.6 | -10.6
GCCTTGCGAAAGCAGTGC ((..(((....)))..)) | 45.1 | -11.6
GCCTTGCGAAAGCATCGC ((..(((....)))..)) | 51 | -12.4
GCCTTGCGAAAGCATTGC ((..(((....)))..)) | 48.2 | -11.4
GCCTTGCGAAAGCCAAGC ((.(.((....)).).)) | 39 | -8.85
GCCTTGCGAAAGCCGGGC (((..((....))..))) | 55.1 | -19.9
GCCTTGCGAAAGCGGGGC (((..((....))..))) | 65.2 | -33.2
GCCTTTCGAAAGAAGGGC (((.(((....))).))) | 53.6 | -47.5
GCGAAACCTCGC ((((....)))) | 49.5 | -19.9
GCGAAACGAAAGTTCCGC (((.(((....))).))) | 52.5 | -38.2
GCGAAAGTCGC ((((...)))) | 43.8 | -16.6
GCGAACCCGAAAGGGCGC (((..(((....)))))) | 55.5 | -21.4
GCGAACCGTCGC ((((....)))) | 47.7 | -18.7
GCGAACGAAAGTTAACGC ((((((....)))..))) | 44.6 | -20.6
GCGAACGAAAGTTACGC ((((((....))).))) | 51.5 | -22.7
GCGAACGAAAGTTGGCGC ((((((....)))..))) | 53.9 | -32.8

Sequence | Tm [1] [°C] | folding enthalpy [2] [kcal/mol]
GCGAACGAAAGTTGTCGC ((((((....)))..))) | 44.1 | -26.2
GCGAACGAAAGTTTCGC ((((((....))).))) | 60 | -36.7
GCGAACGAAAGTTTGCGC ((((((....)))..))) | 61.8 | -41.9
GCGAACGGAAACGCTCAC (.((.((....)).)).) | 34 | -14.3
GCGAACTCGAAAGAGCGC (((..(((....)))))) | 49.3 | -27.6
GCGAAGAATCGC ((((....)))) | 50.2 | -11.4
GCGAAGCGAAAGCCGCGC (((..((....))..))) | 61.6 | -16.8
GCGAAGCGAAAGCGCCGC (((..((....))..))) | 65.4 | -17.9
GCGAAGCGAAAGCTGGGC ((..(((....)))..)) | 43.7 | -9.44
GCGAAGCGAAAGCTTGGC ((.((((....)))).)) | 52 | -18.1
GCGAAGGGAAACCTCCGC (((.(((....))).))) | 46.6 | -26.1
GCGAAGGGAAACCTTCAC (.(((((....))))).) | 38.6 | -18.1
GCGAAGTCTCGC ((((....)))) | 47.7 | -14.2
GCGAAGTTTCGC ((((....)))) | 50.7 | -18.2
GCGAATACGAAAGTACGC (((..(((....)))))) | 44.9 | -25
GCGAATCGTCGC ((((....)))) | 47.7 | -18
GCGAATGATCGC ((((....)))) | 42.3 | -17.7
GCGAATGGAAACGTTCGC (((((.(....).))))) | 56.7 | -38.4
GCGAATGGTCGC ((((....)))) | 47.8 | -10.4
GCGAATGTTCGC ((((....)))) | 50.3 | -25.7
GCGACAATCGC ((((...)))) | 41.3 | -13.9
GCGACACATCGC ((((....)))) | 50.3 | -24.2
GCGACACCTCGC ((((....)))) | 51.3 | -29.5
GCGACAGGAAACTGCCAC (.(.(((....))).).) | 20.6 | -9.04

Sequence | Tm [1] [°C] | folding enthalpy [2] [kcal/mol]
GCGACATCGAAAGATCGC (((..(((....)))))) | 45.9 | -26.7
GCGACATTCGC ((((...)))) | 52.3 | -14
GCGACCCATCGC ((((....)))) | 52.2 | -19.5
GCGACCGAAAGGTACGC ((((((....))).))) | 58.1 | -23.8
GCGACCGAAAGGTCCCGC ((((((....)))..))) | 42.1 | -13.3
GCGACCGAAAGGTGTCGC ((((((....)))..))) | 59 | -35.5
GCGACCGAAAGGTTACGC ((((((....)))..))) | 50 | -26.6
GCGACCGCTCGC ((((....)))) | 48.1 | -17.3
GCGACCGGAAACGGCCGC (((.(((....))).))) | 65.1 | -25.9
GCGACCGGAAACGGTCAC (.(((((....))))).) | 51.4 | -12.3
GCGACGATCGC ((((...)))) | 42.4 | -13.6
GCGACGCGAAAGCACCGC (((..((....))..))) | 55.8 | -19.7
GCGACGCGAAAGCATAGC ((.(.((....)).).)) | 62.7 | -18.8
GCGACGCGAAAGCGATGC ((..(((....)))..)) | 61.8 | -24.1
GCGACGCGAAAGCTTTGC ((.(.((....)).).)) | 44.7 | -18.6
GCGACGCTTCGC ((((....)))) | 55.7 | -14.7
GCGACGGGAAACCATCGC ((((.((....)).)))) | 51.4 | -45.5
GCGACTGGAAACAGCCAC (.(.(((....))).).) | 27.7 | -12.2
GCGACTGGAAACGGTCGC (((((.(....).))))) | 64.7 | -46.3
GCGACTGGTCGC ((((....)))) | 60.3 | -38.1
GCGAGACCGAAAGGTCGC (((..(((....)))))) | 59.1 | -10.3
GCGAGACCTCGC ((((....)))) | 56.5 | -13.8
GCGAGACGAAAGTCCCGC (((.(((....))).))) | 59 | -35.6
GCGAGACGTCGC ((((....)))) | 52.9 | -8.79

Sequence | Tm [1] [°C] | folding enthalpy [2] [kcal/mol]
GCGAGAGCGAAAGCTCGC (((..(((....)))))) | 65.6 | -9.94
GCGAGCATTCGC ((((....)))) | 57.1 | -27.1
GCGAGCCATCGC ((((....)))) | 57.2 | -28.4
GCGAGCGAAAGCTGGCGC ((((((....)))..))) | 68.7 | -25
GCGAGCGAAAGCTTCCGC ((((((....)))..))) | 44.2 | -16.6
GCGAGCGATCGC ((((....)))) | 53.5 | -25.3
GCGAGCGCTCGC ((((....)))) | 65 | -46.8
GCGAGCGGAAACGCTCAC (.(((((....))))).) | 50.6 | -12.3
GCGAGCGTTCGC ((((....)))) | 49 | -14.2
GCGAGGAATCGC ((((....)))) | 54.6 | -20.5
GCGAGGCGAAAGCAACGC (((..((....))..))) | 61.8 | -21.6
GCGAGGCGAAAGCAGCGC (((..((....))..))) | 68.9 | -29.9
GCGAGGCGAAAGCTTGGC ((.(.((....)).).)) | 46.1 | -12.1
GCGAGGCGAAAGCTTTGC ((.(.((....)).).)) | 51.5 | -20.3
GCGAGGCTTCGC ((((....)))) | 66.7 | -17.9
GCGAGGGTCGC ((((...)))) | 62 | -7.26
GCGAGGTGTCGC ((((....)))) | 65.7 | -5.64
GCGAGTAATCGC ((((....)))) | 58.6 | -20.9
GCGAGTCCTCGC ((((....)))) | 56.2 | -30.2
GCGAGTCGAAAGACACGC (((.(((....))).))) | 66.6 | -38.4
GCGAGTGGAAACACTCAC (.(((((....))))).) | 45.7 | -14
GCGAGTGGAAACGTTCGC ((((..(....)..)))) | 45.5 | -24.6
GCGAGTTGTCGC ((((....)))) | 50.9 | -15.5
GCGATACCTCGC ((((....)))) | 51.4 | -24.9
